Experimental findings from ChEMBL document CHEMBL3414471 (J Med Chem, 2015) are described below.

Activity calls are given as the source filed them. The calls are words filed in the database; no cut-off is given here.

Holding throughout (type): functional, cell-based
Assay [1] concerns the target T1, 5-hydroxytryptamine receptor 2C (Homo sapiens, UniProt P28335).
T1 sequence (P28335 whole entry): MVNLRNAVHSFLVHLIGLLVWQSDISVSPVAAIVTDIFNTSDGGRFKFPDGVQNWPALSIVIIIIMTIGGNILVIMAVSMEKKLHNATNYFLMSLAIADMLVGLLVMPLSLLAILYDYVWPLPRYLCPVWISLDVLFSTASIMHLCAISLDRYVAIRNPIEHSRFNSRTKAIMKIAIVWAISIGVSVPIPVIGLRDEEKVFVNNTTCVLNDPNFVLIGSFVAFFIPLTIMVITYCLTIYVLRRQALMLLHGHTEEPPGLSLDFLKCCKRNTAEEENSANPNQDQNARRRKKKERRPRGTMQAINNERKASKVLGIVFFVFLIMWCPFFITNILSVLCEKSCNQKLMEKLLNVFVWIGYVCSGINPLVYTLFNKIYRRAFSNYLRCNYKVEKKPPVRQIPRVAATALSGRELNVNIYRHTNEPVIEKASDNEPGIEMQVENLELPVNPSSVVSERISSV
In words: Agonist activity at human 5-HT2C receptor expressed in HEK293 cells assessed as calcium flux by FLIPR assay.

In assay [2] the target is T2, 5-hydroxytryptamine receptor 2C (Homo sapiens) (UniProt P28335).
T2 sequence (whole entry): T1 sequence (P28335 whole entry)
In words: Agonist activity at human 5-HT2C receptor expressed in HEK293 cells assessed as calcium flux by FLIPR assay relative to 5-HT. The method in brief: (§1)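 Flp-In-293 cells stably expressing human 5-HT2A, 5-HT2B or 5-HT2C-INI; grown 24–48 h in DMEM/10% dialyzed FBS, plated on poly-L-Lys at 12000 cells/well in 1% dialyzed FBS for 24 h. Loaded 1 h at 37 °C with calcium dye in HBSS, 20 mM Hepes pH 7.40, 2.5 mM probenecid.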

Assay [3] addresses T3, 5-hydroxytryptamine receptor 2B (Homo sapiens, UniProt P41595). In words: Agonist activity at human 5-HT2B receptor expressed in HEK293 cells assessed as calcium flux by FLIPR assay.
For assay [4], the target named is T3, 5-hydroxytryptamine receptor 2B. The assay can be described thus: Agonist activity at human 5-HT2B receptor expressed in HEK293 cells assessed as calcium flux by FLIPR assay relative to 5-HT. The method in brief:
as §1

Assay [5] concerns the target T4, 5-hydroxytryptamine receptor 2A (Homo sapiens, UniProt P28223). In words: Agonist activity at human 5-HT2A receptor expressed in HEK293 cells assessed as calcium flux at 10 uM by FLIPR assay. The method, boiled down:
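Flp-In-293 cells stably expressing human 5-HT2A, 5-HT2B or 5-HT2C-INI, grown in DMEM with 10% dialyzed FBS, then plated for 24 h in 1% dialyzed FBS. Cells were loaded 1 h at 37 °C with calcium dye in Hepes-buffered HBSS, pH 7.40, containing 2.5 mM probenecid. FLIPR read 10 s baseline, then 120 s after drug addition.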

Assay [6] deals with T4, 5-hydroxytryptamine receptor 2A. The assay can be described thus: Agonist activity at human 5-HT2A receptor expressed in HEK293 cells assessed as calcium flux by FLIPR assay relative to 5-HT. The method in brief: as §1
Assay [7] has the same target. The assay can be described thus: Agonist activity at human 5-HT2A receptor expressed in HEK293 cells assessed as calcium flux by FLIPR assay.

T3 sequence (P41595 whole entry): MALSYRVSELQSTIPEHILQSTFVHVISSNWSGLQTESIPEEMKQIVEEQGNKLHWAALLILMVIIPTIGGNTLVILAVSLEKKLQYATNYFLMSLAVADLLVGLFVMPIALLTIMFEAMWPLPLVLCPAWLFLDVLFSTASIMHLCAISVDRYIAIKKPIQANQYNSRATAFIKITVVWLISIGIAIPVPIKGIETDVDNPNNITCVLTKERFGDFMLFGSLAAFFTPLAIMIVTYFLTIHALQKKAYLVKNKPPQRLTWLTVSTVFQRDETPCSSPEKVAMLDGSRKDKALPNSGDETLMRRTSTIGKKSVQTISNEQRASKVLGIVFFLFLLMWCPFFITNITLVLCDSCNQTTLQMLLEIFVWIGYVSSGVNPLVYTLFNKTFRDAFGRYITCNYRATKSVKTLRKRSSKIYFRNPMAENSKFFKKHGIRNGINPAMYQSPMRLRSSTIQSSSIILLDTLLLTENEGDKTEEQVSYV
T4 sequence (P28223 whole entry): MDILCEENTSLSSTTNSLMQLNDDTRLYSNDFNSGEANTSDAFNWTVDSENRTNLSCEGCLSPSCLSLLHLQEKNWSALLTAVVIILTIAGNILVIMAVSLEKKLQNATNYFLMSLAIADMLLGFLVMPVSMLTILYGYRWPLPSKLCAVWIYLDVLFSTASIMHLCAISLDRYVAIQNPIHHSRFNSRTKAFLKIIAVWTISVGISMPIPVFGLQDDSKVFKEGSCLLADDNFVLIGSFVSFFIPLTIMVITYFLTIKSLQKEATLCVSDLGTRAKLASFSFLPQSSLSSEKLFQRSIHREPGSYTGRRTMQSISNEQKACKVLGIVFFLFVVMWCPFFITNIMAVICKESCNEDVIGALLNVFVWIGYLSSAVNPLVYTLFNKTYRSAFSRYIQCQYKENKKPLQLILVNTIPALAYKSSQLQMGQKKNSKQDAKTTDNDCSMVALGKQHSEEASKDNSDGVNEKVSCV

Regarding `CCCOc1ccc(F)cc1[C@@H]1C[C@H]1CN`, the EC50 in assay [1] was found to be 296 nM; in assay [3], 735 nM. The Emax was 80% in assay [2] and 11% in assay [4]. Moreover, in assay [5], the result was inactive.
For `C#CCOc1ccc(Cl)cc1[C@@H]1C[C@H]1CN`, the values for the EC50 in assay [1] and in assay [3] were 365 nM and 4410 nM, respectively. The values for the Emax in assay [2] and in assay [4] were 71% and 30%, respectively. Besides, the result in assay [5] was inactive.
`NC[C@@H]1C[C@H]1c1cc(Cl)ccc1OCC1CC1`: the EC50 in assay [1] is 1080 nM; in assay [3], 3030 nM. Besides, the Emax in assay [2] came out at 51%; in assay [4], 32%. In assay [5], the result was inactive.
Consider `NC[C@H]1C[C@@H]1c1cc(Cl)ccc1OCCCF`, for which the EC50 was 206 nM in assay [1] and 4910 nM in assay [3]. For the same compound, the results for the Emax in assay [2] and in assay [4] were 60% and 22%, respectively. For the same compound, in assay [5], the outcome was inactive.
On to `CCOc1ccc(Cl)cc1[C@@H]1C[C@H]1CN`, for which the figures for the EC50 in assay [1] and in assay [3] were 646 nM and 2310 nM, respectively. Besides, the maximum response (Emax) in assay [2] was determined as 72%; in assay [4], 26%. In addition, in assay [5], the result was inactive.
Regarding `C[C@H]1CNCCc2ccc(Cl)cc21`, in assay [6], the Emax turned out to be 68%.
As to `COCCOc1ccc(Cl)cc1[C@@H]1C[C@H]1CN`, the EC50 was determined as 667 nM in assay [1] and 5300 nM in assay [3]. Also, the Emax in assay [2] came out at 45%; in assay [4], 32%. Moreover, in assay [5], the outcome was inactive.
For `C=CCOc1ccc(Cl)cc1[C@@H]1C[C@H]1CN`, the 50% effective concentration (EC50) came to 737 nM in assay [1] and 4300 nM in assay [3]. Moreover, the values for the maximum response (Emax) in assay [2] and in assay [4] were 42% and 28%, respectively. The result in assay [5] was inactive.
Turning to `CC(C)Oc1ccc(Cl)cc1[C@@H]1C[C@H]1CN`, the concentration giving a half-maximal response (EC50) in assay [1] is 2480 nM; in assay [3] it was 5660 nM.
As to `NC[C@H]1C[C@@H]1c1cc(Cl)ccc1OCC(F)F`, the 50% effective concentration (EC50) in assay [1] stood at 91 nM; in assay [3], 839 nM; in assay [7], 1810 nM. Further, the maximal effect (Emax) came to 81% in assay [2], 27% in assay [4] and 31% in assay [6].
For `NC[C@@H]1C[C@H]1c1cc(Cl)ccc1OCCCF`, the concentration giving a half-maximal response (EC50) in assay [1] is 1260 nM; in assay [3], 6170 nM. For the same compound, the Emax in assay [2] was 24%; in assay [4], 22%. Further, the result in assay [5] was inactive.
For the compound `CC(C)Oc1ccc(Cl)cc1[C@H]1C[C@@H]1CN`, the results for the EC50 in assay [1], in assay [3] and in assay [7] were 91 nM, 997 nM and 4000 nM, respectively.
As for `NC[C@@H]1C[C@H]1c1cc(Cl)ccc1OCC(F)F`, the EC50 turned out to be 914 nM in assay [1], 1480 nM in assay [3] and 1300 nM in assay [7]. Also, the Emax in assay [2] is 64%; in assay [4], 30%; in assay [6] it was 43%.
For the compound `NC[C@H]1C[C@@H]1c1cc(Cl)ccc1OCC1CC1`, the EC50 in assay [1] turned out to be 251 nM; in assay [3], 5010 nM. Moreover, the results for the Emax in assay [2] and in assay [4] were 75% and 20%, respectively. In addition, the result in assay [5] was inactive.
Consider `C#CCOc1ccc(Cl)cc1[C@H]1C[C@@H]1CN`, for which the EC50 in assay [1] came out at 63 nM; in assay [3], 4600 nM; in assay [7], 1010 nM. In addition, the Emax amounted to 65% in assay [2], 29% in assay [4] and 21% in assay [6].
As to `CCCOc1ccc(Cl)cc1[C@@H]1C[C@H]1CN`, the EC50 in assay [1] was 1230 nM; in assay [3] it was 3000 nM. Further, the Emax in assay [2] is 31%; in assay [4], 21%. Moreover, the outcome in assay [5] was inactive.
Turning to `NC[C@@H]1C[C@H]1c1cc(Cl)ccc1OCCF`, the 50% effective concentration (EC50) in assay [1] is 1130 nM; in assay [3] it was 4520 nM. Besides, the Emax came out at 59% in assay [2] and 31% in assay [4]. The result in assay [5] was inactive.
